Reference: ChEMBL document CHEMBL4376814, “Novel cyclin-dependent kinase 9 (CDK9) inhibitor with suppression of cancer stemness activity against non-small-cell lung cancer” (Eur J Med Chem, 2019)
Activity calls are given as the source filed them. No cut-off for these calls is given here.

Legend:
NCI-H1299 [1] = assay: Antitumour activity against human H1299 cells xenografted in Balb/c mouse assessed as effect on CDK9 level at 20 to 80 mg/kg, po administered for 3 weeks by […] based light microscopic analysis; assay type: functional, organism-based
Summary of the method: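 Tumours came from the H1299 oral-dosing xenograft run for 3 weeks. Formalin-fixed, paraffin-embedded 5-µm sections were deparaffinized and rehydrated. Primary antibodies (CDK9, cyclin T1, p-Rb Ser780, RNAPII CTD Ser5, Oct4) used at 1:100 overnight at 4 °C. Biotinylated secondary for 1 h at room temperature, then ABC-peroxidase/DAB, hematoxylin counterstain and light microscopy.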

[2] = tested on: Serine/threonine-protein kinase Chk2 (Homo sapiens), O96017 [R145W]; assay: Inhibition of recombinant human CHK2 R145W mutant (5 to end residues) at 1 uM using KKKVSRSGLYRSPSMPENLNRPR as substrate measured after 40 mins in presence of [gamma33P]ATP by scintillation counting method relative to control
Serine/threonine-protein kinase Chk2 (Homo sapiens), O96017 [R145W], sequence (O96017 whole entry R145W): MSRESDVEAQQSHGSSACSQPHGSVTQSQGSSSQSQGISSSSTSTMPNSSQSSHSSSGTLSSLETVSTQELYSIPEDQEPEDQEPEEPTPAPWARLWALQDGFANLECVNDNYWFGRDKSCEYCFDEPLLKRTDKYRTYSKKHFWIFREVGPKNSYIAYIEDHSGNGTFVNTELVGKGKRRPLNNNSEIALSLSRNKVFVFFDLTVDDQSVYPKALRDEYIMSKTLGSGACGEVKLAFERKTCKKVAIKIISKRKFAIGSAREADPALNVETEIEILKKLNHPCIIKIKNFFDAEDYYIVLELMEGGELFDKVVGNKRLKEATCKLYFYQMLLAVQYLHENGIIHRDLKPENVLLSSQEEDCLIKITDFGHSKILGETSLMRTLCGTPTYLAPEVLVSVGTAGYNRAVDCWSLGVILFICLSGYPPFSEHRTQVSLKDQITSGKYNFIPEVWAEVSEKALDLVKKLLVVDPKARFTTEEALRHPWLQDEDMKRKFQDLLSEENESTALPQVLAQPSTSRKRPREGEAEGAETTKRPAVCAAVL
Summary of the method: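 Single-point inhibition at 1 µM was measured in the Eurofins KinaseProfiler panel. Values are the mean of two independent experiments.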

[3] = tested on: Hepatocyte growth factor receptor (Homo sapiens), P08581 [D1228N]; assay: Inhibition of recombinant human MET A1209G/V1290L/D1246N mutant (974 to end residues) at 1 uM using KKKGQEEEYVFIE as substrate measured after 40 mins in presence of [gamma33P]ATP by scintillation counting method relative to control
[4] = tested on: Tyrosine-protein kinase receptor UFO (Homo sapiens), P30530 [Q764R]; assay: Inhibition of recombinant human AXL Q764R mutant (473 to end residues) at 1 uM using KKSRGDYMTMQIG as substrate measured after 40 mins in presence of [gamma33P]ATP by scintillation counting method relative to control
[5] = biological target: Phosphatidylinositol 4-phosphate 3-kinase C2 domain-containing subunit alpha (Homo sapiens) (UniProt O00443); assay: Inhibition of recombinant human PI3KC2alpha (299 to end residues) at 1 uM using phosphatidylinositol as substrate measured after 40 mins by HTRF assay relative to control
NCI-H1299 [6] = assay: Induction of apoptosis in human H1299 cells assessed as viable cells at 0.25 uM after 48 hrs by AnnexinV-FITC/PI staining-based flow cytometric analysis (reference value: 97.1%); assay type: functional; conditions: NCI-H1299, 48 h, read-out: Activity
[7] = biological target: ALK tyrosine kinase receptor (Homo sapiens) (UniProt Q9UM73); assay: Inhibition of recombinant human ALK (1058 to end residues) at 1 uM using KKKSPGEYVNIEF as substrate measured after 40 mins in presence of [gamma33P]ATP by scintillation counting method relative to control
[8] = biological target: Calcium/calmodulin-dependent protein kinase type II subunit delta (Homo sapiens) (UniProt Q13557); assay: Inhibition of recombinant full-length human CaMK2delta at 1 uM using calmodulin as substrate measured after 40 mins in presence of [gamma33P]ATP by scintillation counting method relative to control
[9] = biological target: Inhibitor of nuclear factor kappa-B kinase subunit epsilon (Homo sapiens) (UniProt Q14164); assay: Inhibition of recombinant full-length human IKKepsilon at 1 uM using casein as substrate measured after 40 mins in presence of [gamma33P]ATP by scintillation counting method relative to control
Inhibitor of nuclear factor kappa-B kinase subunit epsilon (Homo sapiens), sequence (Q14164 whole entry): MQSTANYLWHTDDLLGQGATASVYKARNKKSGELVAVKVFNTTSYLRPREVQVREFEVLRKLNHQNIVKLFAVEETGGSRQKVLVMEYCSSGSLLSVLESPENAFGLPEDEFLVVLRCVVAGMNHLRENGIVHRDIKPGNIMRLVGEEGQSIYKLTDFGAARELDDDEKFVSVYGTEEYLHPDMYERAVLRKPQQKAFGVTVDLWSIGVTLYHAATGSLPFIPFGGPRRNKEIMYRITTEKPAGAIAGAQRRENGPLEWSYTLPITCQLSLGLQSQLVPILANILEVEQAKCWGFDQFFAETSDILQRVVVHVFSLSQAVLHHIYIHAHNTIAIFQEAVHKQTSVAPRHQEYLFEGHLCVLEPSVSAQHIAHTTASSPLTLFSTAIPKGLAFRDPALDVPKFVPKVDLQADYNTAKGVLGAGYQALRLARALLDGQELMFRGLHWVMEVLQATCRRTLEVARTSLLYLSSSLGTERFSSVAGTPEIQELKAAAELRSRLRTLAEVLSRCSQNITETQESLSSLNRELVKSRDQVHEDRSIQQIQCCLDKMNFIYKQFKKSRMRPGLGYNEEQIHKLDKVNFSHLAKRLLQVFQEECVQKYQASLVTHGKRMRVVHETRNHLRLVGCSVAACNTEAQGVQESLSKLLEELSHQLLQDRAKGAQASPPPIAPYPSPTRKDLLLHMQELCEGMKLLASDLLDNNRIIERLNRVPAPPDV

A549 = assay: Induction of apoptosis in human A549 cells assessed as decrease in Bcl-2 protein expression at 0.25 to 1 uM after 24 hrs by Western blot analysis; assay type: functional, cell-based
Summary of the method: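 A549 or H1299 cells exposed to the indicated concentrations for 24 h. Protein extracts then immunoblotted for apoptosis-pathway proteins (Bcl2, Bim, cleaved caspase 3).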

[10] = biological target: Tyrosine-protein kinase Fgr (Homo sapiens) (UniProt P09769); assay: Inhibition of recombinant human FGR (2 to end residues) at 1 uM using poly(Glu, Tyr) 4:1 as substrate measured after 40 mins in presence of [gamma33P]ATP by scintillation counting method relative to control
Tyrosine-protein kinase Fgr (Homo sapiens), sequence (P09769 2-529 limits assumed): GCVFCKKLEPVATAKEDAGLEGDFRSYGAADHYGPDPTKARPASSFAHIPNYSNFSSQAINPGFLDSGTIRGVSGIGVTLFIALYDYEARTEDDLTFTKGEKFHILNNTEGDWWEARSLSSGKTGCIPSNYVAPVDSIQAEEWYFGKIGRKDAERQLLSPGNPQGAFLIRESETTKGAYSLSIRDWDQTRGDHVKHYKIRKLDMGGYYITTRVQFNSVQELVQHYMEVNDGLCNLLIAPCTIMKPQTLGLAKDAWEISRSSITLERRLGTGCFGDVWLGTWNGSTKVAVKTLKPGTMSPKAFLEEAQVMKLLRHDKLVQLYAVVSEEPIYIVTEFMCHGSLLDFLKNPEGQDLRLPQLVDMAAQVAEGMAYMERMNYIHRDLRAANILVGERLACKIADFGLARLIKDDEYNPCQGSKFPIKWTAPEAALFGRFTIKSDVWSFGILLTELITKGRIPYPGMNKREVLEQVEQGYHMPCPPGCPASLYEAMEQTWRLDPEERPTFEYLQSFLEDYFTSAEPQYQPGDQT

[11] = biological target: Misshapen-like kinase 1 (Homo sapiens) (UniProt Q8N4C8); assay: Inhibition of recombinant human MINK (1 to 310 recombinant) at 1 uM using myelin basic protein as substrate measured after 40 mins in presence of [gamma33P]ATP by scintillation counting method relative to control
Misshapen-like kinase 1 (Homo sapiens), sequence (Q8N4C8 whole entry, looked up): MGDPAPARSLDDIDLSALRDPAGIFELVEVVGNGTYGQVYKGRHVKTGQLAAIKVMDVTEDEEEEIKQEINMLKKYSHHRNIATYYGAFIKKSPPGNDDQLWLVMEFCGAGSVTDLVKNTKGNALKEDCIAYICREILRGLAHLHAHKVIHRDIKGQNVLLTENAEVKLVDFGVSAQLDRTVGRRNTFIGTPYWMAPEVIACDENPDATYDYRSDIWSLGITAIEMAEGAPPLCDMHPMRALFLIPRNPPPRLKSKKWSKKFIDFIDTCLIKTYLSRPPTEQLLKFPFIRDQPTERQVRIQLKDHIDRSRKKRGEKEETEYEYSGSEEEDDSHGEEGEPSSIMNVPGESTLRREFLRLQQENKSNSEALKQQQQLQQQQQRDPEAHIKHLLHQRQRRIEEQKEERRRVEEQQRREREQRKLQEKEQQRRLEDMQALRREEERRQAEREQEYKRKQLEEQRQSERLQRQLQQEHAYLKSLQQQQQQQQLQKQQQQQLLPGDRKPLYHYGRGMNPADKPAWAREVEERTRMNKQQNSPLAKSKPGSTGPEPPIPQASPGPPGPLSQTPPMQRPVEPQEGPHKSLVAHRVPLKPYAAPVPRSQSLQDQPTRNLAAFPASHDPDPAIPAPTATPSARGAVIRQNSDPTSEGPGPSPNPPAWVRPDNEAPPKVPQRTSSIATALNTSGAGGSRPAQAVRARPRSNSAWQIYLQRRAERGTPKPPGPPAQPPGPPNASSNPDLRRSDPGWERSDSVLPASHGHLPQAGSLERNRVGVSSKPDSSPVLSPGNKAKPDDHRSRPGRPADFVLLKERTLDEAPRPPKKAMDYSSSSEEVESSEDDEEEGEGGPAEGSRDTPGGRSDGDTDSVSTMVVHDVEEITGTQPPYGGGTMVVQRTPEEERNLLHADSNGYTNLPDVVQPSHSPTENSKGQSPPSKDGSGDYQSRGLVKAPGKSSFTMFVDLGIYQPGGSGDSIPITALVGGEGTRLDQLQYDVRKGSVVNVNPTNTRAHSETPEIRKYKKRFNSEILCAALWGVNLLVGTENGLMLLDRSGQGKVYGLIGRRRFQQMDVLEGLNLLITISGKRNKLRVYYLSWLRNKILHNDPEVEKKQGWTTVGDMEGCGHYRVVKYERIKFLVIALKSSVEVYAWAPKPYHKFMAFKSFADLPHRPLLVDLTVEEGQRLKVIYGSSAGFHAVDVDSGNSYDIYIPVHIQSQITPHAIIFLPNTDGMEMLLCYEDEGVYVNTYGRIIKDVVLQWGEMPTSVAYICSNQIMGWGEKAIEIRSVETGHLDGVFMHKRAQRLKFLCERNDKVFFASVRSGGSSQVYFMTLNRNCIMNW

[12] = biological target: Serine/threonine-protein kinase Nek6 (Homo sapiens) (UniProt Q9HC98); assay: Inhibition of recombinant human NEK6 (2 to end residues) at 1 uM using FLAKSFGSPNRAY as substrate measured after 40 mins in presence of [gamma33P]ATP by scintillation counting method relative to control
Homo sapiens = species: Homo sapiens; assay: Inhibition of recombinant human PRAK R291E mutant at 1 uM using KKLRRTLSVA as substrate measured after 40 mins in presence of [gamma33P]ATP by scintillation counting method relative to control
[13] = biological target: Cyclin-dependent kinase 9 (Homo sapiens) (UniProt P50750); conditions: A549, 0.25 to 1 uM
Cyclin-dependent kinase 9 (Homo sapiens), sequence (P50750 whole entry): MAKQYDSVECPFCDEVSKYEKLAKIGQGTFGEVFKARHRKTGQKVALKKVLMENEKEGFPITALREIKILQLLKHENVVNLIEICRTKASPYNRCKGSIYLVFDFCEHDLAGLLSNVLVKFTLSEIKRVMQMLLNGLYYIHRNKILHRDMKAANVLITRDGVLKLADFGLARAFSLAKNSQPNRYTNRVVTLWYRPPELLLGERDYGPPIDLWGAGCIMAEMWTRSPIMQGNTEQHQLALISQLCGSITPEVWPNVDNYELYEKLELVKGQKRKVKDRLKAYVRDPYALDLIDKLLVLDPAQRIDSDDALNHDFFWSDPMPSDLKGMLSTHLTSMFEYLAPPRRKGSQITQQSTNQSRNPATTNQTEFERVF

NCI-H1299 [14] = assay: Induction of apoptosis in human H1299 cells assessed as necrotic cells at 0.25 uM after 48 hrs by AnnexinV-FITC/PI staining-based flow cytometric analysis (reference value: 0.9%); assay type: functional
[15] = biological target: Mitogen-activated protein kinase kinase kinase kinase 1 (Homo sapiens) (UniProt Q92918); assay: Inhibition of recombinant human HPK1 (1 to 346 residues) at 1 uM using myelin basic protein as substrate measured after 40 mins in presence of [gamma33P]ATP by scintillation counting method relative to control
Mitogen-activated protein kinase kinase kinase kinase 1 (Homo sapiens), sequence (Q92918 whole entry, looked up, the tested form may be a part): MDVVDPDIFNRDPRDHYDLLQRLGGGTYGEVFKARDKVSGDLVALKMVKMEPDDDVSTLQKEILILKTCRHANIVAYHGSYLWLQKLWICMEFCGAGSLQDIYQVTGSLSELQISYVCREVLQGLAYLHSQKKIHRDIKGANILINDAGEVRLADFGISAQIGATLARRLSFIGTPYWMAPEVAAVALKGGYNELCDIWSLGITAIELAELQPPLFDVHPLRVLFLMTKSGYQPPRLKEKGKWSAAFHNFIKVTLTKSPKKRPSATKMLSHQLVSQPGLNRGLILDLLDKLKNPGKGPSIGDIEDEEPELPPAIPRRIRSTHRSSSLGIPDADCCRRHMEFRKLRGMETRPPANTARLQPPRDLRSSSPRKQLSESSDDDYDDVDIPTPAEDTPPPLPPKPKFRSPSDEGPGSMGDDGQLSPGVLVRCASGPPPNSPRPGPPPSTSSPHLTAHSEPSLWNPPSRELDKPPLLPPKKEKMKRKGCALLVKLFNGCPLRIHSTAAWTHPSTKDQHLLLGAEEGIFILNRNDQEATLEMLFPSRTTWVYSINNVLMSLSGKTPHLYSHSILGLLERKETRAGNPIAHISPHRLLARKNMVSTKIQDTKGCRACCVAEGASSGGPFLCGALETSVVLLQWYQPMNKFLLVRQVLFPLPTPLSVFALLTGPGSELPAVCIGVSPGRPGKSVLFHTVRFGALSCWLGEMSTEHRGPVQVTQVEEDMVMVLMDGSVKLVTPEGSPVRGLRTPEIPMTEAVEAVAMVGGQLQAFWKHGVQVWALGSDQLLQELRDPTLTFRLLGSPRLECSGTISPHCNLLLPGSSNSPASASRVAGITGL

[16] = biological target: Myosin-IIIb (Homo sapiens) (UniProt Q8WXR4); assay: Inhibition of recombinant human MYO3B (1 to 326 residues) at 1 uM using RLGRDKYKTLRQIRQ as substrate measured after 40 mins in presence of [gamma33P]ATP by scintillation counting method relative to control
[17] = biological target: Phosphatidylinositol 5-phosphate 4-kinase type-2 alpha (Homo sapiens) (UniProt P48426); assay: Inhibition of recombinant full-length human PIP4K2alpha at 1 uM using phosphatidylinositol 5-phosphate as substrate measured after 40 mins by HTRF assay relative to control
[18] = biological target: SRSF protein kinase 2 (Homo sapiens) (UniProt P78362); assay: Inhibition of human SRPK2 (46 to end residues) at 1 uM using RSRSRSRSRSRSRSR as substrate measured after 40 mins in presence of [gamma33P]ATP by scintillation counting method relative to control
SRSF protein kinase 2 (Homo sapiens), sequence (P78362 whole entry, looked up): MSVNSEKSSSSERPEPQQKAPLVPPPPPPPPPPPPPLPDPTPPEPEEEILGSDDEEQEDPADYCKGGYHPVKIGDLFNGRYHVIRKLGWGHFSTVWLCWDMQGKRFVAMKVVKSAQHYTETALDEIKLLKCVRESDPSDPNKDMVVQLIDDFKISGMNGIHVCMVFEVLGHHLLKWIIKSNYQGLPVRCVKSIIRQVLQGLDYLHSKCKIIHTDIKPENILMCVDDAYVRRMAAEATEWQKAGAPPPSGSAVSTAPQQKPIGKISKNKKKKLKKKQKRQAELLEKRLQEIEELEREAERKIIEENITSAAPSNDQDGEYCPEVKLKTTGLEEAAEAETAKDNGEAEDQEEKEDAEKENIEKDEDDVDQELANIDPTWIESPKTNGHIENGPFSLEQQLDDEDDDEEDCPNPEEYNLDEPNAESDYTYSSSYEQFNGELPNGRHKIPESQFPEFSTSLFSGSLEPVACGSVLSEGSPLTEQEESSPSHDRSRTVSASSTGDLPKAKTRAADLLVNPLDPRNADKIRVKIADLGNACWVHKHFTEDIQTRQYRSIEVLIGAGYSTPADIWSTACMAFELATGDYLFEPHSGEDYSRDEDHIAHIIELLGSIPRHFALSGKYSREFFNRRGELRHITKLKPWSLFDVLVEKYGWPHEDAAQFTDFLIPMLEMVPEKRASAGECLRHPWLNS
Summary of the method: (§1)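 Percent inhibition of kinase activity at a single compound concentration, measured by the outsourced Eurofins KinaseProfiler panel. Values are the mean of two independent experiments.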

[19] = biological target: Calcium/calmodulin-dependent protein kinase type II subunit alpha (Homo sapiens) (UniProt Q9UQM7); assay: Inhibition of full-length recombinant human CaMK2 alpha at 1 uM using KKLNRTLSFAEPG as substrate measured after 40 mins in presence of [gamma33P]ATP by scintillation counting method relative to control; summary of the method: as §1
NCI-H1299 [20] = assay: Inhibition of tumorsphere formation in human H1299 cells assessed as reduction in side population ratio at 0.25 to 1 uM by PI/Hoechst 33342 staining based flow cytometry; assay type: functional, cell-based
[21] = biological target: Cyclin-dependent kinase 9 (Homo sapiens) (UniProt P50750); conditions: 0.25 uM

SMILES: CN(C)C(=O)c1cc2cnc(Nc3ccc(NC(=O)CCCCCCCN=C=S)cc3)nc2n1C1CCCC1
- Activity (NCI-H1299 [1]): inactive
- inhibition [2]: 52%
- inhibition [3]: 65%
- inhibition [4]: 71%
- inhibition [5]: -3%
- viability at 0.25 µM (NCI-H1299 [6]): 96.7%
- inhibition [7]: -3%
- inhibition [8]: 36%
- inhibition [9]: -4%
- Activity (A549): Active
- inhibition [10]: 66%
- inhibition [11]: 39%
- inhibition [12]: 4%
- inhibition (Homo sapiens): 3%
- inhibition [13]: Active
- Activity (NCI-H1299 [14]): 0.669%
- inhibition [15]: 85%
- inhibition [16]: -1%
- inhibition [17]: 0%
- inhibition [18]: 4%
- inhibition [19]: 61%
- inhibition (NCI-H1299 [20]): Active
- inhibition [21]: Active
